Measured values from different studies.
pIC50: −log10 of the molar value.
Observed: cell growth or viability

O=C1CS/C(=N\c2cc(C(F)(F)F)ccc2-c2nnc(N3C(=O)CS/C3=N\c3cc(O)cc(Br)c3)s2)N1c1cc(O)cc(Br)c1 — pIC50 (WI-38; MTT): 4.15
CCCCC(=O)Nc1ccc(-c2ccc3ncn(CCC)c(=O)c3c2)c(C)n1 — pIC50 (HCC827; CCK-8; 72 h): 5.77
NCc1ccc(-c2nn(Cc3ccncc3)c3ccccc23)o1 — pIC50 (HuCCT-1; ATP luminescence): < 4.34
CCCCC(=O)Nc1ccc(-c2ccc3ncn(CCC)c(=O)c3c2)c(F)n1 — pIC50 (HCC827; CCK-8; 72 h): 6.09
Nc1c([I+]c2ccccc2)c(=O)oc2ccccc12 — pIC50 (HaCaT; MTT; 48 h): 4.18
CCCCC(=O)Nc1ccc(-c2ccc3ncn(CCC)c(=O)c3c2)cn1 — pIC50 (HCC827; CCK-8; 72 h): 7.43
COc1cccc2c1C(=O)c1c(O)c3c(c(O)c1C2=O)C[C@@](O)(C(=O)CO)C[C@@H]3O[C@H]1C[C@H](N)[C@H](O)[C@H](C)O1 — pIC50 (HPAF-II; ATP luminescence; 72 h): 6.15
CCCCn1cnc2ccc(-c3ccc(NC(=O)Nc4ccccc4)nc3)cc2c1=O — pIC50 (HCC827; CCK-8; 72 h): 6.01
Cc1cccc([N+](=O)[O-])c1N=C1SCC(=O)N1c1nnc(-c2ccc(C(F)(F)F)cc2N=C2SCC(=O)N2c2c(C)cccc2[N+](=O)[O-])s1 — pIC50 (WI-38; MTT): 4.17
OCc1ccc(-c2nn(Cc3ccncc3)c3ccccc23)o1 — pIC50 (HuCCT-1; ATP luminescence): < 4.34
O=P1(c2ccccc2)CCCCC1 — pIC50 (HaCaT; MTT; 72 h): < 4.00
Cc1nc(Nc2ncc(C(=O)Nc3c(C)cccc3Cl)s2)cc(N2CC[C@H](O)C2)n1 — pIC50 (OCI-LY19; ATP luminescence; 72 h): < 5.00
OCc1ccc(-c2nn(Cc3ccncc3)c3cccnc23)o1 — pIC50 (HuCCT-1; ATP luminescence): < 4.34
CC(C)=CCc1ncc(/C=C2\NC(=O)[C@H](C(C)C)NC2=O)[nH]1 — pIC50 (ASPC1; SRB): < 4.82
OCc1ccc(-c2nn(Cc3cccnc3)c3ccccc23)o1 — pIC50 (HuCCT-1; ATP luminescence): < 4.34
COc1cccc2c1C(=O)c1c(O)c3c(c(O)c1C2=O)C[C@@](O)(C(=O)CO)C[C@@H]3O[C@H]1C[C@H](N)[C@H](O)[C@H](C)O1 — pIC50 (WI-38; MTT): 4.28
CCCn1cnc2ccc(-c3ccc(NC(=O)CC4CC4)nc3)cc2c1=O — pIC50 (HCC827; CCK-8; 72 h): 6.04
CC(C)[C@@H]1NC(=O)[C@H](Cc2c[nH]cn2)NC1=O — pIC50 (ASPC1; SRB): < 4.82
O=C1CS/C(=N\c2cc(C(F)(F)F)ccc2-c2nnc(N3C(=O)CS/C3=N\c3cccc(Cl)c3)s2)N1c1cccc(Cl)c1 — pIC50 (WI-38; MTT): 4.33
COc1ccc(N=Nc2c(N)nn3c(-c4ccc(C)cc4)cc(-c4ccc(OCc5ccccc5)cc4)nc23)cc1 — pIC50 (WI-38; MTT; 48 h): 4.33
OCc1ccc(-c2nn(Cc3cccnc3)c3cccnc23)o1 — pIC50 (HuCCT-1; ATP luminescence): < 4.34
O=C(Nc1ccc(-c2ccc3ncn(Cc4ccc5c(c4)OCO5)c(=O)c3c2)cn1)c1ccccc1 — pIC50 (HCC827; CCK-8; 72 h): 5.06
COc1cc(C2C3=C(COC3=O)N(CCO)c3cc4c(cc32)CCC4)cc(OC)c1OC (centres unmarked) — pIC50 (E0771; ATP luminescence; 48 h): 7.41
COc1cccc2c1C(=O)c1c(O)c3c(c(O)c1C2=O)C[C@@](O)(C(=O)CO)C[C@@H]3O[C@H]1C[C@H](N)[C@H](O)[C@H](C)O1 — pIC50 (HuCCT-1; 96 h): 7.60
CNC(=O)c1ccccc1Nc1cc(Nc2ccc(N3CCOCC3)cc2OC)ncc1C(F)(F)F — pIC50 (ASPC1; MTT; 48 h): 5.50
COc1ccc(N=C2SCC(=O)N2c2nnc(-c3ccc(C(F)(F)F)cc3N=C3SCC(=O)N3c3ccc(OC)cc3)s2)cc1 — pIC50 (WI-38; MTT): 4.16
O=P1(C2CCCCC2)CCCCC1 — pIC50 (HaCaT; MTT; 72 h): < 4.00
O=c1[nH]cc(F)c(=O)[nH]1 — IC50 (HaCaT; SRB): 0.05 µg/mL
COc1cnccc1Cn1nc(-c2ccc(CO)o2)c2ccccc21 — pIC50 (HuCCT-1; ATP luminescence): < 4.34
O=C1CS/C(=N\c2ccccc2Cl)N1c1nnc(-c2ccc(C(F)(F)F)cc2/N=C2\SCC(=O)N2c2ccccc2Cl)s1 — pIC50 (WI-38; MTT): 4.31
CCCCn1cnc2ccc(-c3ccc(NC(=O)NCC)nc3)cc2c1=O — pIC50 (HCC827; CCK-8; 72 h): < 5.00
O=C1CSC(=Nc2cc(C(F)(F)F)ccc2-c2nnc(N3C(=O)CSC3=Nc3ccc([N+](=O)[O-])cc3)s2)N1c1ccc([N+](=O)[O-])cc1 — pIC50 (WI-38; MTT): 4.11
CCCCn1cnc2ccc(-c3ccc(NC(=O)Nc4ccc(CC)cc4)nc3)cc2c1=O — pIC50 (HCC827; CCK-8; 72 h): < 5.00
O=C1CSC(=Nc2cc([N+](=O)[O-])ccc2[N+](=O)[O-])N1c1nnc(-c2ccc(C(F)(F)F)cc2N=C2SCC(=O)N2c2cc([N+](=O)[O-])ccc2[N+](=O)[O-])s1 — pIC50 (WI-38; MTT): 4.05
COc1cccc(Cn2nc(-c3ccc(CO)o3)c3ccccc32)c1 — pIC50 (HuCCT-1; ATP luminescence): < 4.34
